Measured values pooled from the literature.
Lines come from different studies, so protocols differ.
Genome polyprotein protease: Genome polyprotein, protease (ZIKV, UniProt A0A024B7W1)
CTSB: Cathepsin B (CTSB, Homo sapiens, UniProt P07858)
Adra1a: Alpha-1A adrenergic receptor (Adra1a, Rattus norvegicus, UniProt P43140)

Structure (SMILES)	target	test	conditions	inhibition [%]
CCOC(=O)c1ccc(OC(=O)CCCCCNC(=N)N)cc1	Ubiquitin carboxyl-terminal hydrolase 14 (USP14, Homo sapiens, UniProt P54578)	enzyme activity, inhibitor	10 µM	1
C#Cc1n[nH]c2c(-c3cn(C(C)c4ccccn4)c(=O)[nH]c3=O)cc(F)cc12 (centres unmarked)	Dual specificity protein kinase CLK3 (CLK3, Homo sapiens, UniProt P49761)	enzyme activity, inhibitor	1 µM	8.3
C[C@@H]1O[C@@H](O[C@H]2[C@H](Oc3cc(O)c4c(c3)O[C@H](c3ccc(O)cc3)CC4=O)O[C@H](CO)[C@@H](O)[C@@H]2O)[C@H](O)[C@H](O)[C@H]1O	Genome polyprotein protease	enzyme activity, inhibitor, FRET	100 µM, pH 7	12.5
CCN(CC)CCCC[C@H](NC(=O)[C@H](CC(C)C)NC(=O)[C@H](C)NC(=O)[C@H](Cc1ccccc1)NC(=O)c1ccc(C(C)(C)C)cc1)C(=O)N[C@@H](CO)C(=O)OC	5-hydroxytryptamine receptor 7 (HTR7, Homo sapiens, UniProt P34969)	ligand displacement, radioligand	10 µM	8
CN(C)C(=O)COC(=O)Cc1ccc(OC(=O)c2ccc(NC(=N)N)cc2)cc1	CTSB	enzyme activity, inhibitor	10 µM	0
C#Cc1n[nH]c2c(-c3cn([C@@H](C)c4ccccc4)c(=O)[nH]c3=O)cc(F)cc12	Cyclin-dependent kinase 2, with cyclin E1 (CDK2, Homo sapiens, UniProt P24941)	enzyme activity, inhibitor	0.1 µM	-4.8
CC(C)N1CCC[C@H]1CNC(=O)c1cn(C2CCCC2)c(=O)c2c1c1ccccc1n2C	Adra1a	ligand displacement, radioligand	10 µM	16
O=c1c(O)c(-c2cc(O)c(O)c(O)c2)oc2cc(O)cc(O)c12	Genome polyprotein protease	enzyme activity, inhibitor, FRET	100 µM, pH 7	88
Cn1cc(-c2cccc(N3CCc4c(sc5c4CC(C)(C)C5)C3=O)c2CO)cc(Nc2ccncn2)c1=O	Cyclin-dependent kinase 8, with cyclin C (CDK8, Homo sapiens, UniProt P49336)	enzyme activity, inhibitor	1 µM	-1
CC(C)C[C@H](NC(=O)[C@H](Cc1ccccc1)NC(=O)c1cnccn1)B(O)O	Suppressor of tumorigenicity 14 protein (ST14, Homo sapiens, UniProt Q9Y5Y6)	cell-free assay, inhibitor	33 µM	51.5
CC(C)C[C@H](NC(=O)[C@H]1O[C@@H]1C(=O)O)C(=O)NCCCCN=C(N)N	CTSB	enzyme activity, inhibitor	500 pM	32
Cc1ncc(C)n2nc(/C=C/c3nc(N4CCCC4)cc(N4CCOCC4)n3)nc12	Oxysterols receptor LXR-beta (NR1H2, Homo sapiens, UniProt P55055)	cell-free assay	10 µM	-19
N=C(N)c1ccc2cc(OC(=O)c3ccc(N=C(N)N)cc3)ccc2c1	CTSB	enzyme activity, inhibitor	10 µM	48
COc1ccc(-c2oc3c(CC=C(C)C)c(O)cc(O)c3c(=O)c2O)cc1	Genome polyprotein protease	enzyme activity, inhibitor, FRET	100 µM, pH 7	19
O=C(Nc1cccnn1)N1CCN([C@@H]2CCOc3cc(C(F)(F)F)ccc32)CC1	C-C chemokine receptor type 2 (CCR2, Homo sapiens, UniProt P41597)	cell-free assay	20 µM	-9
CC(C)Cn1cnc2c(N)nc3ccccc3c21	Adra1a	ligand displacement, radioligand	10 µM	65
Oc1cccc(O)c1O	Genome polyprotein protease	enzyme activity, inhibitor, FRET	100 µM, pH 7	11
O=C1N=C(N2CCCCN2)S/C1=C\c1ccc(F)cc1O	5-hydroxytryptamine receptor 6 (HTR6, Homo sapiens, UniProt P50406)	ligand displacement, radioligand	10 µM	< 10
N#Cc1ccc(NCCNCC(=O)N2N=CCC2C#N)nc1 (centres unmarked)	Dipeptidyl peptidase 9 (DPP9, Homo sapiens, UniProt Q86TI2)	enzyme activity, inhibitor	0.1 µM	0
O=c1c(O)c(-c2ccc(O)c(O)c2)oc2cc(O)cc(O)c12	Genome polyprotein protease	enzyme activity, inhibitor	200 µM, pH 8.5	100
O=C1c2c(O)cc(O)cc2O[C@H](c2cc(O)c(O)c(O)c2)[C@H]1O	Genome polyprotein protease	enzyme activity, inhibitor, FRET	100 µM, pH 7	23
COc1cc(Nc2ncc(F)c(Nc3ccc4c(n3)NC(=O)C(C)(C)O4)n2)cc(OC)c1OC	SNF-related serine/threonine-protein kinase (SNRK, Homo sapiens, UniProt Q9NRH2)	binding	10 µM	7
c1ccc(C(NCCNC(c2ccccc2)c2ccccc2)c2ccccc2)cc1	Voltage-dependent N-type calcium channel subunit alpha-1B (Cacna1b, Rattus norvegicus, UniProt Q02294)	cell-free assay	10 µM	-6
